# From publication PMC3728915 (Chemical science (Royal Society of Chemistry : 2010), 2013)
# What was measured:
# [1] = system: U-937 and HeLa human cancer cell lines; test: Anticancer activity screen, cell line not given; format: cell-based
# Outline: (§1)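 Human cancer cells were exposed continuously to test compound for 72 h. Viability was read by MTS for U-937 cells and by sulforhodamine B staining for HeLa cells. IC50 values are given in nM as the mean of at least three determinations with standard deviation.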
# U-937 cells = test: Annexin V-FITC / propidium iodide apoptosis analysis; format: cell-based, human; settings: 24 hours, U-937, 100-times the 72-hour IC50 values
# [2] = system: U-937, HeLa, H460, 786-O, and MCF-7; test: 72-hour cytotoxicity across five human cell lines; format: cell-based; settings: MTS and SRB cytotoxicity assays
# Outline: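 Cells were treated with test compound for 72 h. U-937 cells were read by MTS reduction. HeLa, H460, 786-O and MCF-7 cells were read by sulforhodamine B staining. IC50 values are given in nM as the mean with standard deviation, n ≥ 3.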
# [3] = system: U-937 (hystiocytic lymphoma); test: 72-hour MTS cytotoxicity assay in U-937 cells; format: cell-based, human; settings: read-out: IC50 (U-937), 72-hour exposure
# Outline: as §1
# [4] = system: HeLa (cervical carcinoma); test: 72-hour SRB cytotoxicity assay in HeLa cells; format: cell-based, human; settings: read-out: IC50 (HeLa), 72-hour exposure
# Outline: as §1
compound,measurement,setting,value
(+)-gliocladin B [Compound 7],IC50,"[1]; anticancer activity, cell line not specified",> 10000 nM
(+)-chaetocin C [Compound 5],induction of apoptotic cell death,U-937 cells,induce caspase-dependent apoptotic cell death
same,IC50 / potency range (in words),[2],subnanomolar
"CN1C(=O)[C@@]23C[C@]4([C@]56C[C@@]78SS[C@@](CO)(C(=O)N7[C@H]5Nc5ccccc56)N(C)C8=O)c5ccccc5N[C@@H]4N2C(=O)[C@]1(CO)SS3 [Compound 4, (+)-chaetocin A]",IC50 / potency range (in words),[2],subnanomolar
"(+)-12,12'-dideoxyverticillin A [Compound 3]",IC50,[3],15.5 nM
same,IC50,[4],7.2 nM
"CN1C(=O)C(=O)N2C(=C[C@]3(c4c[nH]c5ccccc45)c4ccccc4N[C@H]23)C1=O [Compound 52, (+)-Gliocladin C]",anticancer activity (in words),"[1]; 72-hour exposure, U-937 and HeLa",complete loss of biological activity
